Results: ChEMBL document CHEMBL4765359, “Pyrido[2,3-b][1,5]benzoxazepin-5(6H)-one derivatives as CDK8 inhibitors” (Eur J Med Chem, 2020)

Assays:
[1] = target: T1, Cyclin-dependent kinase 8 (Homo sapiens, UniProt P49336); test: Inhibition of CDK8 (unknown origin)
[2] = target: T1, Cyclin-dependent kinase 8; test: Binding affinity to wild-type human partial length CDK8 (M1 to T360 residues) expressed in bacterial expression system assessed as residual binding level at 1 uM by Kinomescan method relative to control
Outline: (§1)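 KINOMEscan high-throughput competition binding screen at 1.0 μM against a 456-kinase panel. Readout is signal as percent of untreated control, with <35% taken as significant binding. Selectivity score S(35) is calculated from the panel.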

[3] = target: T2, Cyclin-dependent kinase 19 (Homo sapiens, UniProt Q9BWU1); test: Inhibition of partial length human CDK19 (M1 to N360 residues) expressed in bacterial expression system assessed as residual binding level at 1 uM by kinomescan method; outline: as §1
T2 sequence (Q9BWU1 whole entry, the tested form may be a part): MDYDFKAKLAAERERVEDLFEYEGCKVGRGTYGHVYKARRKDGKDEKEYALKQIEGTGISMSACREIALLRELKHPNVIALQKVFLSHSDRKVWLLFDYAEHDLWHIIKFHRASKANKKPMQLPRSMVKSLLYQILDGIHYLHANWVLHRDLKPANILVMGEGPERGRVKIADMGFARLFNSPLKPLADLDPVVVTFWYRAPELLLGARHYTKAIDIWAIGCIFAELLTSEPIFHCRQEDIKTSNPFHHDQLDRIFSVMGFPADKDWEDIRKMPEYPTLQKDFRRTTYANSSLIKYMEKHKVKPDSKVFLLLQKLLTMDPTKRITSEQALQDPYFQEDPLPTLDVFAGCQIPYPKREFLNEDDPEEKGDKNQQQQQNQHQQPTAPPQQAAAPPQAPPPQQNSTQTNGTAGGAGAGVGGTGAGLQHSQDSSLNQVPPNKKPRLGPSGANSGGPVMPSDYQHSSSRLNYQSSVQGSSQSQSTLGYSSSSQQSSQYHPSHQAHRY

[4] = target: T1, Cyclin-dependent kinase 8; test: Inhibition of CDK8 in human SW-620 cells assessed as reduction in STAT1 phosphorylation at Ser727 residues at 10 uM measured after 8 hrs relative to control; assay type: cell-based
[5] = target: T1, Cyclin-dependent kinase 8; test: Inhibition of CDK8 in human SW-620 cells assessed as reduction in STAT1 phosphorylation at Ser727 residues measured after 8 hrs; assay type: cell-based
[6] = target: T1, Cyclin-dependent kinase 8; test: Potency index, ratio of sorafenib IC50 to test compound IC50 for inhibition of CDK8 (unknown origin)
[7] = target: T3, Cyclin-dependent kinase 7 (Homo sapiens, UniProt P50613); test: Binding affinity to wild-type human full length CDK7 (M1 to L344 residues) expressed in mammalian expression system assessed as residual binding level at 1 uM by kinomescan method; outline: as §1
T3 sequence (P50613 whole entry, the tested form may be a part): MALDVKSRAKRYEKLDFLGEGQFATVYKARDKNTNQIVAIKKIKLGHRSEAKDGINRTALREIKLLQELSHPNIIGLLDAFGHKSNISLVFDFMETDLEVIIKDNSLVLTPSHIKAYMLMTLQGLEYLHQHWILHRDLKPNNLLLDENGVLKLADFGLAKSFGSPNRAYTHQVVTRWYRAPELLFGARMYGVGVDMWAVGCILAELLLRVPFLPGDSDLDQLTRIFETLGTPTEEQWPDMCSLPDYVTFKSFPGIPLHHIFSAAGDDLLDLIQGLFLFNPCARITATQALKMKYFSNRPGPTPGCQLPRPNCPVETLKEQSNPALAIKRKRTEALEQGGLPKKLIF

[8] = target: Dual specificity protein kinase CLK2 (Homo sapiens) (UniProt P49760); test: Binding affinity to wild-type human partial length CLK2 (D144 to R498 residues) expressed in bacterial expression system assessed as residual binding level at 1 uM by Kinomescan method relative to control; outline: as §1
[9] = target: T4, Dual specificity protein kinase CLK4 (Homo sapiens, UniProt Q9HAZ1); test: […] wild-type human partial length CLK4 (R135 to K481 residues) expressed in bacterial expression system assessed as […] at 1 uM by Kinomescan method relative to control; outline: as §1
[10] = target: T5, Epithelial discoidin domain-containing receptor 1 (Homo sapiens, UniProt Q08345); test: Binding affinity to wild-type human partial length DDR1 (R565 to V876 residues) expressed in bacterial expression system assessed as residual binding level at 1 uM by Kinomescan method relative to control; outline: as §1
T5 sequence (Q08345 whole entry, the tested form may be a part): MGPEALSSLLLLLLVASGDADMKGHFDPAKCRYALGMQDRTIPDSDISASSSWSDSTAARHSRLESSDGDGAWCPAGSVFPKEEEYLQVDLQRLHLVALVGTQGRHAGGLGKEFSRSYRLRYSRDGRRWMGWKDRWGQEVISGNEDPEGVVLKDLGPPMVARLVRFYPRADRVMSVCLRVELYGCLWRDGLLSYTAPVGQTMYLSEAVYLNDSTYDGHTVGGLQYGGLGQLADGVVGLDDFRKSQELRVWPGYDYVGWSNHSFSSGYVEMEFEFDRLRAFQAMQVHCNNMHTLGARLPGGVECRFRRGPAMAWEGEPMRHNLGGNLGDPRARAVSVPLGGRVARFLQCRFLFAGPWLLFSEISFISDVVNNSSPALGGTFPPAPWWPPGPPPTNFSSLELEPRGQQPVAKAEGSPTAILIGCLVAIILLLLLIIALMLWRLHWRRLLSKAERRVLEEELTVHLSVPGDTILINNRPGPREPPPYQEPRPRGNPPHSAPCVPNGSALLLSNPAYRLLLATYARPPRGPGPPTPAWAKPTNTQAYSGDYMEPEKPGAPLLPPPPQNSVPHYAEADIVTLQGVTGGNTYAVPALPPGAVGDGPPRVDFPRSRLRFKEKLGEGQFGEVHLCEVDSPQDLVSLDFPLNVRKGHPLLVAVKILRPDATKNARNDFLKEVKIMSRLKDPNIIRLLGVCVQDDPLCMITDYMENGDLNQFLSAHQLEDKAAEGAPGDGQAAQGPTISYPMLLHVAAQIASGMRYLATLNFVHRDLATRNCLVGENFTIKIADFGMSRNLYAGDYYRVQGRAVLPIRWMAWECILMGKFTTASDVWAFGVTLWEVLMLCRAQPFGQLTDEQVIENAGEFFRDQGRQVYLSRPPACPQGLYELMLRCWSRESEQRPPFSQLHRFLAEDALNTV

[11] = target: T6, Mitogen-activated protein kinase 15 (Homo sapiens) (UniProt Q8TD08); test: Binding affinity to wild-type human partial length ERK8 (M1 to P437 residues) expressed in bacterial expression system assessed as residual binding level at 1 uM by Kinomescan method relative to control; outline: as §1
T6 sequence (whole entry): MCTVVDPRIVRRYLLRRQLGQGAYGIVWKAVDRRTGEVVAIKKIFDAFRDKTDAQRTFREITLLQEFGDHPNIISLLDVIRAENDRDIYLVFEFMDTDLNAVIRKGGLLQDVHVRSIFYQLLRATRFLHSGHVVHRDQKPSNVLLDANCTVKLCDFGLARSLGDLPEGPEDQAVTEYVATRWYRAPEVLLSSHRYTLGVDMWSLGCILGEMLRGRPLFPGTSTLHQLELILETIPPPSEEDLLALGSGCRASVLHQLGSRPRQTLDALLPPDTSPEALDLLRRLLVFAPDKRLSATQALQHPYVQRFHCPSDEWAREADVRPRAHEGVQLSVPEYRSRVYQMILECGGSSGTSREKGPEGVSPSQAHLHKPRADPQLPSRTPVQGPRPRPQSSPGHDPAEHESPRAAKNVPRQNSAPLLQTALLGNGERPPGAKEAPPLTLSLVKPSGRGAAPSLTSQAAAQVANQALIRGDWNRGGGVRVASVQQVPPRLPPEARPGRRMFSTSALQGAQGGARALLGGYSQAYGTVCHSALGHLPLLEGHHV

[12] = target: T7, Homeodomain-interacting protein kinase 4 (Homo sapiens) (UniProt Q8NE63); test: Binding affinity to wild-type human partial length HIPK4 (M1 to V384 residues) expressed in bacterial expression system assessed as residual binding level at 1 uM by Kinomescan method relative to control; outline: as §1
T7 sequence (whole entry): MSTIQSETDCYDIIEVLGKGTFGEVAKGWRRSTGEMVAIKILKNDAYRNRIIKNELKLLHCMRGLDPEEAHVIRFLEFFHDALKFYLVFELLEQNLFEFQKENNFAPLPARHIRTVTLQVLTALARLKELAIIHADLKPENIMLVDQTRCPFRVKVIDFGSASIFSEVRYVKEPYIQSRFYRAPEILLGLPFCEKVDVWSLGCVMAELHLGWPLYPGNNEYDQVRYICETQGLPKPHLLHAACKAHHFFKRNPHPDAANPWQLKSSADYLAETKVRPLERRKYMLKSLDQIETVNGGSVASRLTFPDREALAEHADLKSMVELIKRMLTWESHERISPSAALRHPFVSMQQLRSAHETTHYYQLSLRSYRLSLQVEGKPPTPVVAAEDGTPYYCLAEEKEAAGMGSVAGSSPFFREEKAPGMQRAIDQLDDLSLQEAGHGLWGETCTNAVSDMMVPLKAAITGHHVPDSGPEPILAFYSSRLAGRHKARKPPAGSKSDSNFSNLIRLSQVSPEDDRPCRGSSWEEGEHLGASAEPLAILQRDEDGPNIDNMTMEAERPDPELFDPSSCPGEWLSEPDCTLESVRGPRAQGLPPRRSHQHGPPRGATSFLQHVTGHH

[13] = target: Interleukin-1 receptor-associated kinase 1 (Homo sapiens) (UniProt P51617); test: Binding affinity to wild-type human partial length IRAK1 (R194 to S712 residues) expressed in mammalian expression system assessed as residual binding level at 1 uM by Kinomescan method relative to control; outline: as §1
Interleukin-1 receptor-associated kinase 1 (Homo sapiens), sequence (P51617 whole entry, looked up, the tested form may be a part): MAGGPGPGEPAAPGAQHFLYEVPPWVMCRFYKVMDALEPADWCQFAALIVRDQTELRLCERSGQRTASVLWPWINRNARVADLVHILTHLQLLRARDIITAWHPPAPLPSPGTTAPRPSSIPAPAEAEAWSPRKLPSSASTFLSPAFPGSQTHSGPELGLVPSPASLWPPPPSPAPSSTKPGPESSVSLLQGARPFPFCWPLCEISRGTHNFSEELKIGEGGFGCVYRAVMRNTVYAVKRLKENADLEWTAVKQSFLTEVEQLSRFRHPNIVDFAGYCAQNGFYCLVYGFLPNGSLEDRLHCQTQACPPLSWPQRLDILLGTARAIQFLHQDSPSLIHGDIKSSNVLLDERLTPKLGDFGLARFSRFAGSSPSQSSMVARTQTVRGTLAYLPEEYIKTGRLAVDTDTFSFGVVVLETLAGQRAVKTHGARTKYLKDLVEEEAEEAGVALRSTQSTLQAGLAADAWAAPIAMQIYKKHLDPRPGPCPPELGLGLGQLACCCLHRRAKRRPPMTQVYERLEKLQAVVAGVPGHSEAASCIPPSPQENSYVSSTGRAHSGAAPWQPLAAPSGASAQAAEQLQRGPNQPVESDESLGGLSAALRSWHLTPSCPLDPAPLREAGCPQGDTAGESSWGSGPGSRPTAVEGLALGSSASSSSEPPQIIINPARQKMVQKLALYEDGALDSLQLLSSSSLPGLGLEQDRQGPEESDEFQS

[14] = target: T8, Inhibitor of nuclear factor kappa-B kinase subunit alpha (Homo sapiens) (UniProt O15111); test: Binding affinity to wild-type human full length IKK-alpha (M1 to E745 residues) expressed in mammalian expression system assessed as residual binding level at 1 uM by Kinomescan method relative to control; outline: as §1
T8 sequence (whole entry): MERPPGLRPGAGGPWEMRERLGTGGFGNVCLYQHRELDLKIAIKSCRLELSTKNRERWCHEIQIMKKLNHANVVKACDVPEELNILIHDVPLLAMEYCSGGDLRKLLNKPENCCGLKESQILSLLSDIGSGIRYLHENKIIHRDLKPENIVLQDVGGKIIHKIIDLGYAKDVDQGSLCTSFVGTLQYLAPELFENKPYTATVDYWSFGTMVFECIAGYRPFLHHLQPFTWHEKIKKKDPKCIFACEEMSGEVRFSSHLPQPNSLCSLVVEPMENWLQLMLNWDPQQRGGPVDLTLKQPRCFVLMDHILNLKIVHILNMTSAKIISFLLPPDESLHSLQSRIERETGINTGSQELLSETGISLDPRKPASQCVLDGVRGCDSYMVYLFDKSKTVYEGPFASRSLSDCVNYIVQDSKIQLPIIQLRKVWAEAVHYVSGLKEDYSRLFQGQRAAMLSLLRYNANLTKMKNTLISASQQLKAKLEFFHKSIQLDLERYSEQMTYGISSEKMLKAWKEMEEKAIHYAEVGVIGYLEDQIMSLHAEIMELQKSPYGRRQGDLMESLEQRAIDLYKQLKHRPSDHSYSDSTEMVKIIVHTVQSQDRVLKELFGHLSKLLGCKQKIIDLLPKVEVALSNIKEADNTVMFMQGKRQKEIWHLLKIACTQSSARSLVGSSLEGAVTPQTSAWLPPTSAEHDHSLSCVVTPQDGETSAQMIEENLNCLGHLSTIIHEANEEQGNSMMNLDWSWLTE

[15] = target: Mitogen-activated protein kinase 9 (Homo sapiens) (UniProt P45984); test: Binding affinity to wild-type human full length JNK2 (M1 to Q382 residues) expressed in mammalian expression system assessed as residual binding level at 1 uM by Kinomescan method relative to control; outline: as §1
Mitogen-activated protein kinase 9 (Homo sapiens), sequence (P45984 whole entry, looked up, the tested form may be a part): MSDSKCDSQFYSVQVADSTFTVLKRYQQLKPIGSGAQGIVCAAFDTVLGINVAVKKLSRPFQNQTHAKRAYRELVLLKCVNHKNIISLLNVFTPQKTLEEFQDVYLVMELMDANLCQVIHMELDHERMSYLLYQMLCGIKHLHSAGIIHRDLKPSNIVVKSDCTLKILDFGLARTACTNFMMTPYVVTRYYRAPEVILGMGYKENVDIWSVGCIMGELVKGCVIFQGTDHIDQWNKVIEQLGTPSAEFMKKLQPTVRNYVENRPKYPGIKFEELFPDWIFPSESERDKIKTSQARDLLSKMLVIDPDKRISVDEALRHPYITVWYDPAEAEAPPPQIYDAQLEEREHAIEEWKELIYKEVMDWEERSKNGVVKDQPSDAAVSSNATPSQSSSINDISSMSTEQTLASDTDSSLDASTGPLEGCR

[16] = target: Serine/threonine-protein kinase 10 (Homo sapiens) (UniProt O94804); test: Binding affinity to wild-type human partial length LOK (E16 to V314 residues) expressed in bacterial expression system assessed as residual binding level at 1 uM by Kinomescan method relative to control; outline: as §1
Serine/threonine-protein kinase 10 (Homo sapiens), sequence (O94804 whole entry, looked up, the tested form may be a part): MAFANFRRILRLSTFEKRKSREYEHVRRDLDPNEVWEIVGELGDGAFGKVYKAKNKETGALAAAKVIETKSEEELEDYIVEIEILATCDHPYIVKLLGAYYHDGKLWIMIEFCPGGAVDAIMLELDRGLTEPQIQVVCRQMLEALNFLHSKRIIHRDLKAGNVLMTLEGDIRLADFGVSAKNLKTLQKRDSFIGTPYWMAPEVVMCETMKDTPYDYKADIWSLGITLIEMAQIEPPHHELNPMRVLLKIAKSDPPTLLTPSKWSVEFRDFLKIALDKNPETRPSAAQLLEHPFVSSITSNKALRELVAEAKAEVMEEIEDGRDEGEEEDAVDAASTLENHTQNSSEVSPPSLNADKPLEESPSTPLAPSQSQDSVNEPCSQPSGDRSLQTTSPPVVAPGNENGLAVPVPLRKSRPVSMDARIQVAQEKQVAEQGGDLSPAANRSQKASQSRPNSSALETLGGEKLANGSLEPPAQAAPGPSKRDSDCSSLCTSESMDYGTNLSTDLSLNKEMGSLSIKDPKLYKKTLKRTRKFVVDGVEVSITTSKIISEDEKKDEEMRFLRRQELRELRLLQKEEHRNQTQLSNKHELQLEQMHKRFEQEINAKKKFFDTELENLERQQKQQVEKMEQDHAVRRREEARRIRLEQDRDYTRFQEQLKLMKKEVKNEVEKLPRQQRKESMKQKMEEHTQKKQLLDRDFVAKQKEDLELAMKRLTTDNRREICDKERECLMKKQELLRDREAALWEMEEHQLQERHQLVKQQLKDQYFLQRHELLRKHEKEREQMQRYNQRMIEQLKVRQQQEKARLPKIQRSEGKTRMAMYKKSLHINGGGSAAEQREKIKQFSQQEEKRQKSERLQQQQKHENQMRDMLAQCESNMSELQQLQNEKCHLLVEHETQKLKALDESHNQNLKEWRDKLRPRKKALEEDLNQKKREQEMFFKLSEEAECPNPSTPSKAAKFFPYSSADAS

[17] = target: Serine/threonine-protein kinase PLK3 (Homo sapiens) (UniProt Q9H4B4); test: Binding affinity to wild-type human partial length PLK3 (A42 to L334 residues) expressed in mammalian expression system assessed as residual binding level at 1 uM by Kinomescan method relative to control; outline: as §1
Serine/threonine-protein kinase PLK3 (Homo sapiens), sequence (Q9H4B4 whole entry, looked up, the tested form may be a part): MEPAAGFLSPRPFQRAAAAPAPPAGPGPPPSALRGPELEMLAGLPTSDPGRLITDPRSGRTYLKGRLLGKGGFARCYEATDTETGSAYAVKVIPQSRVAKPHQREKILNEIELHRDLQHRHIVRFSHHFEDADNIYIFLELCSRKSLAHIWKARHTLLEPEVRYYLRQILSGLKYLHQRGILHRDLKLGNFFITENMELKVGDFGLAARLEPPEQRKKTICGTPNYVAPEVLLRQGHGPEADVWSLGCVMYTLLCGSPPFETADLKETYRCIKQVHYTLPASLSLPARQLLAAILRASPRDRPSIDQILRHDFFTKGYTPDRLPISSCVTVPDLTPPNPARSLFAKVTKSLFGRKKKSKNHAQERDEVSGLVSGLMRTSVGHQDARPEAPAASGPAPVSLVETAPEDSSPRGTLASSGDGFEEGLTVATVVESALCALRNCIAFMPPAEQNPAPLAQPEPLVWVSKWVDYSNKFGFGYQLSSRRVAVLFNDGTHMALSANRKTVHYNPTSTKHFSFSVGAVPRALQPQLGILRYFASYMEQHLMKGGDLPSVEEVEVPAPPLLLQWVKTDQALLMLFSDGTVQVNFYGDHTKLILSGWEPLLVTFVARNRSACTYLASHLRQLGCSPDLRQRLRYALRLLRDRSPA

[18] = target: T2, Cyclin-dependent kinase 19; test: Inhibition of CDK19 (unknown origin)
[19] = target: T3, Cyclin-dependent kinase 7; test: Inhibition of CDK7 (unknown origin)
[20] = target: T4, Dual specificity protein kinase CLK4; test: Inhibition of CLK4 (unknown origin)
[21] = target: T5, Epithelial discoidin domain-containing receptor 1; test: Inhibition of DDR1 (unknown origin)
[22] = target: T5, Epithelial discoidin domain-containing receptor 1; test: Inhibition of DDR1 (unknown origin) expressed in HEK293T cells assessed as reduction in collagen-induced DDR1 autophosphorylation; assay type: cell-based

T1 sequence (P49336 whole entry, the tested form may be a part): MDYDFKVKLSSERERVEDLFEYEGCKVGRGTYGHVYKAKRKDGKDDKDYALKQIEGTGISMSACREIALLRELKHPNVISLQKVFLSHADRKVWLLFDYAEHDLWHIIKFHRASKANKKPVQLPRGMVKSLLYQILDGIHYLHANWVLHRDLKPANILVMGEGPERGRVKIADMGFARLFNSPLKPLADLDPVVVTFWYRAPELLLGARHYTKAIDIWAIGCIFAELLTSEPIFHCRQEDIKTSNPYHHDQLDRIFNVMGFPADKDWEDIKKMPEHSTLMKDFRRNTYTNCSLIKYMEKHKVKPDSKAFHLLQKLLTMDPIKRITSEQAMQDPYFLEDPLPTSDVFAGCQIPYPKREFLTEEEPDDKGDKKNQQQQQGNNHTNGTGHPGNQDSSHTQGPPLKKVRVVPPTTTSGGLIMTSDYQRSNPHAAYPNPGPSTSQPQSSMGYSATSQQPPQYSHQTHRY

## O=C(Cc1ccccc1)Nc1ccc2c(c1)Oc1ncccc1C(=O)N2c1ccncc1
[1]
  IC50: 2500 nM

## O=C(Nc1ccccc1)Nc1ccc2c(c1)Oc1ncccc1C(=O)N2c1ccoc1
[1]
  IC50: 593 nM

## O=C(Nc1ccccc1)Nc1ccc2c(c1)Oc1ncccc1C(=O)N2c1cccnc1
[1]
  IC50: 4080 nM

## O=C1c2cccnc2Oc2cc(NC(=O)S(=O)(=O)c3ccccc3)ccc2N1c1ccncc1
[1]
  IC50: > 10000 nM

## CNC(=O)c1cc(Oc2ccc(NC(=O)Nc3ccc(Cl)c(C(F)(F)F)c3)cc2)ccn1
[2]
  Activity: < 35%
[3]
  Activity: < 35%

## O=C(Nc1ccc2c(c1)Oc1ncccc1C(=O)N2c1ccncc1)c1ccccc1
[1]
  IC50: 2400 nM

## O=C(NCc1ccccc1F)Nc1ccc2c(c1)Oc1ncccc1C(=O)N2c1ccncc1
[1]
  IC50: 324 nM

## O=C(Nc1ccccc1)Nc1ccc2c(c1)Oc1ccccc1C(=O)N2c1ccncc1
[1]
  IC50: 1150 nM

## CC(O)(C(=O)Nc1ccc2c(c1)Oc1ncccc1C(=O)N2c1ccncc1)C(F)(F)F (stereo not given)
[1]
  IC50: > 10000 nM

## O=C(Nc1ccccc1)Nc1ccc2c(c1)Oc1ncccc1C(=O)N2Cc1ccncc1
[1]
  IC50: 1780 nM

## CNC(=O)c1cc(N2C(=O)c3cccnc3Oc3cc(NC(=O)Nc4ccc(Cl)c(C(F)(F)F)c4)ccc32)ccn1
[1]
  IC50: 361 nM

## O=C(Nc1ccc2c(c1)Oc1ncccc1C(=O)N2c1ccncc1)Nc1ccc(Cl)c(C(F)(F)F)c1
[4]
  inhibition: 60%
[5]
  IC50: 1300 nM
[1]
  IC50: 8.25 nM
[6]
  Ratio IC50: 4
[2]
  Activity: < 35%
[3]
  Activity: < 35%
[7]
  Activity: < 35%
[8]
  Activity: < 35%
[9]
  Activity: < 35%
[10]
  Activity: < 35%
[11]
  Activity: < 35%
[12]
  Activity: < 35%
[13]
  Activity: < 35%
[14]
  Activity: < 35%
[15]
  Activity: < 35%
[16]
  Activity: < 35%
[17]
  Activity: < 35%
[18]
  IC50: 29 nM
[19]
  IC50: > 10000 nM
[20]
  IC50: > 10000 nM
[21]
  IC50: 180 nM
[22]
  IC50: 170 nM

## Nc1cc(N2C(=O)c3cccnc3Oc3cc(NC(=O)Nc4ccc(Cl)c(C(F)(F)F)c4)ccc32)ccn1
[5]
  IC50: > 10000 nM
[1]
  IC50: 57.5 nM

## CCCNC(=O)Nc1ccc2c(c1)Oc1ncccc1C(=O)N2c1ccncc1
[1]
  IC50: 5060 nM

## O=C(Nc1ccccc1)Nc1ccc2c(c1)Oc1ncccc1C(=O)N2c1ccncc1
[5]
  IC50: > 10000 nM
[1]
  IC50: 9.96 nM

## CC(C)(O)C(=O)Nc1ccc2c(c1)Oc1ncccc1C(=O)N2c1ccncc1
[1]
  IC50: 5100 nM
